Reference: ChEMBL document CHEMBL5678806, “NMS-P937, an orally available, specific small-molecule polo-like kinase 1 inhibitor with antitumor activity in solid and hematologic malignancies” (Mol Cancer Ther, 2012)

Experiments:
[1] = biological target: Serine/threonine-protein kinase Nek7 (Homo sapiens) (UniProt Q8TDX7); test: Inhibition of N-terminal His6-tagged recombinant human NEK7 (2 to end residues) expressed in baculovirus infected Sf21 cells assessed as residual activity at 0.1 uM relative to control
Sequence of Serine/threonine-protein kinase Nek7 (Homo sapiens) (Q8TDX7 whole entry, looked up): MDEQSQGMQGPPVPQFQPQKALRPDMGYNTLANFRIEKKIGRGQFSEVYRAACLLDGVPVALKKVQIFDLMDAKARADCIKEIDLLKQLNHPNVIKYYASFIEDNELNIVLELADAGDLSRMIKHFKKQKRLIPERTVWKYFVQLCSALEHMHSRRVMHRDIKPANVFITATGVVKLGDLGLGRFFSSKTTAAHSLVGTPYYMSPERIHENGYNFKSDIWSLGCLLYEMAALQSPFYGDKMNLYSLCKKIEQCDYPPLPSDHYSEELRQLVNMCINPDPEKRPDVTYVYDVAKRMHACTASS

U-251 = test: Antiproliferative activity against human U-251 cells assessed as inhibition of cell growth incubated for 72 hrs by cell-titer glo assay; format: functional, cell-based; settings: U-251, 72 h
[2] = biological target: Dual specificity protein kinase CLK2 (Homo sapiens) (UniProt P49760); test: Inhibition of N-terminal GST-tagged recombinant human CLK2 (138 to end residues) expressed in baculovirus infected Sf21 cells assessed as residual activity at 0.1 uM relative to control
Sequence of Dual specificity protein kinase CLK2 (Homo sapiens) (P49760 whole entry, looked up): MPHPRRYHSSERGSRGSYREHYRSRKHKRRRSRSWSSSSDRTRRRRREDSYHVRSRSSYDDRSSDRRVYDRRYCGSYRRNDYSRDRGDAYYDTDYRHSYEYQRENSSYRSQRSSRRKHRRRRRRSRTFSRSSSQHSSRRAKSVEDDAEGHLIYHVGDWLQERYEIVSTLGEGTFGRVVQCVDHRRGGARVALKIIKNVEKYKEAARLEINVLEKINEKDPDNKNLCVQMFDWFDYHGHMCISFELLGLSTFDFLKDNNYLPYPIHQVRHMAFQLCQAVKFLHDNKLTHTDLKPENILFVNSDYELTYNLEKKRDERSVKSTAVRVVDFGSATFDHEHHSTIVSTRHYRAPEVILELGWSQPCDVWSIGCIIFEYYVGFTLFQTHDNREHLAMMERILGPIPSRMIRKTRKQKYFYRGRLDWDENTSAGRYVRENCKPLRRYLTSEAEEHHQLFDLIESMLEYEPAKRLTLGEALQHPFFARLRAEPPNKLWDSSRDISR

RS4-11 = test: Antiproliferative activity against human RS4-11 cells assessed as inhibition of cell growth incubated for 72 hrs by cell-titer glo assay; format: functional, cell-based; settings: RS4-11, 72 h
Summary of the method: (§1)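 Cells from ATCC or ECACC, kept in supplier-recommended medium with 1% penicillin-streptomycin at 37°C, 5% CO₂. Seeded at 10,000–30,000/cm² (adherent) or 100,000/mL (nonadherent) in medium with 10% fetal calf serum. Dosed after 24 h in duplicate with serial dilutions. Viable cells read by CellTiter-Glo 72 h later. IC50 from sigmoidal fit. At least two independent experiments.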

SK-BR-3 = test: Antiproliferative activity against human SK-BR-3 cells assessed as inhibition of cell growth incubated for 72 hrs by cell-titer glo assay; format: functional, cell-based; settings: SK-BR-3, 72 h
CAL-51 = test: Antiproliferative activity against human CAL-51 cells assessed as inhibition of cell growth incubated for 72 hrs by cell-titer glo assay; format: functional, cell-based; settings: CAL-51, 72 h
Summary of the method: (§2)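 Cells seeded 10,000–30,000/cm² (adherent) or 100,000/mL (suspension) in medium with 10% fetal calf serum; after 24 h treated in duplicate with serial dilutions for 72 h. Viable cells read by CellTiter-Glo luminescence; IC50 from sigmoidal fit; at least two independent experiments.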

[3] = biological target: PDPK1, 3-phosphoinositide-dependent protein kinase 1 (Homo sapiens) (UniProt O15530); test: Inhibition of N-terminal His6-tagged recombinant human PDK1 (52 to end residues) expressed in baculovirus infected Sf21 cells assessed as residual activity at 1 uM relative to control
Sequence of PDPK1, 3-phosphoinositide-dependent protein kinase 1 (Homo sapiens) (O15530 whole entry, looked up, the tested form may be a part): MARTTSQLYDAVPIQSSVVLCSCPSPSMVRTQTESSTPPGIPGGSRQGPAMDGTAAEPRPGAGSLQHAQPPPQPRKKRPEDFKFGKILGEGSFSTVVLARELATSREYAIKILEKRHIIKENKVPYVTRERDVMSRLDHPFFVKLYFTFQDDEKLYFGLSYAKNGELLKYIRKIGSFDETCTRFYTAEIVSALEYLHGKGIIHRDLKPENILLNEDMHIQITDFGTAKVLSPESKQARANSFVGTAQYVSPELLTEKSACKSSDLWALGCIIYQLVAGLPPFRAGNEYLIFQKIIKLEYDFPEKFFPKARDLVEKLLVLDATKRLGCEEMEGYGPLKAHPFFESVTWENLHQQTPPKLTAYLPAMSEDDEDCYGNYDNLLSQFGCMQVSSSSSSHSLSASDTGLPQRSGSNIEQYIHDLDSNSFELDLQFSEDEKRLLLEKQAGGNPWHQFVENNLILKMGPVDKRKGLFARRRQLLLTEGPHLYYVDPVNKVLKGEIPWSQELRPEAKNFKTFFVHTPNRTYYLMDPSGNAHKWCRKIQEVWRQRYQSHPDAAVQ

[4] = biological target: Ephrin type-A receptor 4 (Homo sapiens) (UniProt P54764); test: Inhibition of N-terminal His6-tagged recombinant human EphA4 (601 to 892 residues) expressed in baculovirus infected Sf21 cells assessed as residual activity at 1 uM relative to control
[5] = biological target: CDK9/cyclin T1 (Homo sapiens) (UniProt O60563+P50750); test: Inhibition of C-terminal 6His-tagged full-length recombinant human CDK9/ full-length human cyclin T1 expressed in baculovirus infected Sf21 cells assessed as residual activity at 0.1 uM relative to control
SH-SY5Y = test: Antiproliferative activity against human SH-SY5Y cells assessed as inhibition of cell growth incubated for 72 hrs by cell-titer glo assay; format: functional, cell-based
[6] = Cmax in Sprague-Dawley rat at 10 mg/kg, iv by LC-MS analysis; format: ADME, organism-based; settings: in vivo
[7] = biological target: Casein kinase I isoform gamma-1 (Homo sapiens) (UniProt Q9HCP0); test: Inhibition of N-terminal 6His-tagged recombinant human CK1gamma1 (25 to 355 residues) expressed in baculovirus infected Sf21 cells assessed as residual activity at 1 uM relative to control
Sequence of Casein kinase I isoform gamma-1 (Homo sapiens) (Q9HCP0 whole entry, looked up, the tested form may be a part, canonical isoform): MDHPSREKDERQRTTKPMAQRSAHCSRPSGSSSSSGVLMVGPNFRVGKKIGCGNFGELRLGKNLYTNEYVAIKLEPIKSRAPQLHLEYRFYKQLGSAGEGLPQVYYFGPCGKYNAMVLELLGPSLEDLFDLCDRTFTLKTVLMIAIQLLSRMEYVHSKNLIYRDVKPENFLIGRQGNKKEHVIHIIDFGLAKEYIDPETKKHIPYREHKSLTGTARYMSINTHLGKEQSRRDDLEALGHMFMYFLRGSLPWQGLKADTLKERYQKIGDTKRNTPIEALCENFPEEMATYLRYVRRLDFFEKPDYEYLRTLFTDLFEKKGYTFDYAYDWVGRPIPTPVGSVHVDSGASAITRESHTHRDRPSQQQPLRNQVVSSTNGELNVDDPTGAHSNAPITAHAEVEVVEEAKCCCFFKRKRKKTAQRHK

[8] = biological target: ALK tyrosine kinase receptor (Homo sapiens) (UniProt Q9UM73); test: Inhibition of N-terminal His6-tagged recombinant human ALK (1058 to end residues) expressed in baculovirus infected Sf21 cells assessed as residual activity at 1 uM relative to control
Sequence of ALK tyrosine kinase receptor (Homo sapiens) (Q9UM73 19-1620 limits assumed): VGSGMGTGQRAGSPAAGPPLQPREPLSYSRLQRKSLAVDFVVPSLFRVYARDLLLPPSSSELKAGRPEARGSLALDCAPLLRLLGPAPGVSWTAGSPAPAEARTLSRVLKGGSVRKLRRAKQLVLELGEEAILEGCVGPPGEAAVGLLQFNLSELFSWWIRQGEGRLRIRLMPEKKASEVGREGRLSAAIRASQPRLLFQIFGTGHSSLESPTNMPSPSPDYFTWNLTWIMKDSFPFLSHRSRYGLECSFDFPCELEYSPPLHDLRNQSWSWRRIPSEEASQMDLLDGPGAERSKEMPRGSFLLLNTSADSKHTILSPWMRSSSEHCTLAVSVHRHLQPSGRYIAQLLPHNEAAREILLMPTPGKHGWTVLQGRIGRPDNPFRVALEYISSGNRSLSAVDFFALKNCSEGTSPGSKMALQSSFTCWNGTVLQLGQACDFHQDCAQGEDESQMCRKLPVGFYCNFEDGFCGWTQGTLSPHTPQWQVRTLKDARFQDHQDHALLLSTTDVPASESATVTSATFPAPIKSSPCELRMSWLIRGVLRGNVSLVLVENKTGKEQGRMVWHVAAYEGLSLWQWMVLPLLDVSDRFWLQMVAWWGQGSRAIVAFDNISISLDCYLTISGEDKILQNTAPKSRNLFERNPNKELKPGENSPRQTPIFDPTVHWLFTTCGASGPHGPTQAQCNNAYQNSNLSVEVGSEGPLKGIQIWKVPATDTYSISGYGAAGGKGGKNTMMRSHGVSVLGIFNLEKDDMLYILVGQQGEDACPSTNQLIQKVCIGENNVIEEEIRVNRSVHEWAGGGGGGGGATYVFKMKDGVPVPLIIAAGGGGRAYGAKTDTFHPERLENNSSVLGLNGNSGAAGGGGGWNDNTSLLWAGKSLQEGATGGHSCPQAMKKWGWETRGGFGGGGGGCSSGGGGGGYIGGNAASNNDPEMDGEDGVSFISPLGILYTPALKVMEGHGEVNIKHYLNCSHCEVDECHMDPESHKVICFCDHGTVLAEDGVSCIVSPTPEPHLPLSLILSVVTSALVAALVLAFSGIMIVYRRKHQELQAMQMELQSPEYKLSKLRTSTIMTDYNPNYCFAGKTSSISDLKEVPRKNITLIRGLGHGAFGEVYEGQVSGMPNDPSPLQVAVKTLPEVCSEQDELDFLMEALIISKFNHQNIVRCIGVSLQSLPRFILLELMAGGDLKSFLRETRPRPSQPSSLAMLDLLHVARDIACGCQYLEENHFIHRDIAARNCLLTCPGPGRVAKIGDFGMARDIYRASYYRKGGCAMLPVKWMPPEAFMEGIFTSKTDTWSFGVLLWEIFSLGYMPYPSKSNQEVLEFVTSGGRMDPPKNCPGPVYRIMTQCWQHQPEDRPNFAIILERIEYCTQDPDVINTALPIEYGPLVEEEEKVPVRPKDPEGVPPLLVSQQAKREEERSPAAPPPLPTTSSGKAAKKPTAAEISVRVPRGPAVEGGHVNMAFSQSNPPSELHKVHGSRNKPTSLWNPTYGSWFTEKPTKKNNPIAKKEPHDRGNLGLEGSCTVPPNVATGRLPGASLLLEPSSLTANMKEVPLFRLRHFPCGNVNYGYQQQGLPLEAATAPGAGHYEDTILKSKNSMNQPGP

Casein kinase 2 [9] = biological target: T1, Casein kinase 2 (Homo sapiens, UniProt P67870+P68400+P19784+Q8NEV1); test: Inhibition of alpha-subunit N-terminal 6His- and beta-subunit N-terminal GST-tagged recombinant human CK2 expressed in baculovirus infected Sf21 cells assessed as residual activity at 1 uM relative to control
[10] = biological target: CDK6/cyclin D3 (Homo sapiens) (UniProt P30281+Q00534); test: Inhibition of N-terminal His6-tagged full-length human CDK6/N-terminal GST-tagged full-length human cyclinD3 expressed in Sf21 cells assessed as residual activity at 0.1 uM relative to control
U2OS = test: Induction of apoptosis in human U2OS cells assessed as colocalization of cells by measuring activation of caspase 3 incubated for 24 hrs by DRAQ 5 staining based high content imaging assay relative to control; format: functional
[11] = Tmax in male cynomolgus monkey at 5 mg/kg, po by LC-MS analysis; format: ADME, organism-based, Macaca fascicularis; settings: in vivo
SET-2 = test: Antiproliferative activity against human SET2 cells assessed as inhibition of cell growth incubated for 72 hrs by cell-titer glo assay; format: functional, cell-based; settings: SET-2, 72 h; summary of the method: as §1
MDA-MB-453 = test: Antiproliferative activity against human MDA-MB-453 cells assessed as inhibition of cell growth incubated for 72 hrs by cell-titer glo assay; format: functional, cell-based; settings: MDA-MB-453, 72 h
Summary of the method: (§3)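 Cells seeded at 10,000–30,000/cm² (adherent) or 100,000/mL (nonadherent) in medium with 10% fetal calf serum; after 24 h, treated in duplicate with serial dilutions for 72 h. Viable cell number read by CellTiter-Glo luminescence; IC50 from sigmoidal fit; at least two independent experiments.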

Caco-2 = test: Antiproliferative activity against human Caco-2 cells assessed as inhibition of cell growth incubated for 72 hrs by cell-titer glo assay; format: functional, cell-based; settings: Caco-2, 72 h; summary of the method: as §2
[12] = Antiproliferative activity against human NPA cells assessed as inhibition of cell growth incubated for 72 hrs by cell-titer glo assay; format: functional, cell-based; summary of the method: as §1
[13] = biological target: BDNF/NT-3 growth factors receptor (Homo sapiens) (UniProt Q16620); test: Inhibition of N-terminal His6 tagged recombinant human TrkB (455 to end residues) expressed in baculovirus infected Sf21 cells assessed as residual activity at 0.1 uM relative to control
Sequence of BDNF/NT-3 growth factors receptor (Homo sapiens) (Q16620 32-822 limits assumed): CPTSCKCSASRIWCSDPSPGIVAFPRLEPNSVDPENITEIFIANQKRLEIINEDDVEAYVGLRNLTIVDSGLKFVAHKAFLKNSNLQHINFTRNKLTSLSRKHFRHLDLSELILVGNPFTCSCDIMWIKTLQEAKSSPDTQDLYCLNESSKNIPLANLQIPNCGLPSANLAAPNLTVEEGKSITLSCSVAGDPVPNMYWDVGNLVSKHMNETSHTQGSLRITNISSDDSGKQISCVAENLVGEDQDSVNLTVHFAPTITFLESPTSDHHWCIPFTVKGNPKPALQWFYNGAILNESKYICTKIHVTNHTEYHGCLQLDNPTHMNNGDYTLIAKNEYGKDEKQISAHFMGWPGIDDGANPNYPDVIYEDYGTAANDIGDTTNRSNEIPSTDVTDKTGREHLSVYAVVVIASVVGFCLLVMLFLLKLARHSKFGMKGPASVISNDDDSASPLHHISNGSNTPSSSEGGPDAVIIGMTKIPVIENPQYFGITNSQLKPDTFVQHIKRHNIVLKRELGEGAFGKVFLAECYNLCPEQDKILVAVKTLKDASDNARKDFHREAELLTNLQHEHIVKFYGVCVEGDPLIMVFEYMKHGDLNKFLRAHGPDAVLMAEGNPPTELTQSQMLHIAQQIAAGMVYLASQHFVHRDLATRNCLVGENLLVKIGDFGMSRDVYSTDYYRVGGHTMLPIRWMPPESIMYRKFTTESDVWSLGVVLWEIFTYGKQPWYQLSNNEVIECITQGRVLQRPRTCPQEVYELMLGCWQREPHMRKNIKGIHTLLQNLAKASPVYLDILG

CAKI-2 = test: Antiproliferative activity against human CAKI-2 cells assessed as inhibition of cell growth incubated for 72 hrs by cell-titer glo assay; format: functional, cell-based; settings: CAKI-2, 72 h; summary of the method: as §2
[14] = biological target: Ephrin type-B receptor 1 (Homo sapiens) (UniProt P54762); test: Inhibition of N-terminal 6His-tagged recombinant human EphB1 (564 to end residues) expressed in baculovirus infected Sf21 cells assessed as residual activity at 1 uM relative to control
Casein kinase 2 [15] = biological target: T1, Casein kinase 2; test: Inhibition of CK2 (unknown origin) at 10 micromol/L in presence of [gamma-33P]ATP relative to control; format: protein assay; settings: dose 10.0 µmol/L
Jurkat = test: Antiproliferative activity against human Jurkat cells assessed as inhibition of cell growth incubated for 72 hrs by cell-titer glo assay; format: functional, cell-based; summary of the method: as §3
[16] = biological target: Serine/threonine-protein kinase tousled-like 2 (Homo sapiens, UniProt Q86UE8); test: Inhibition of TLK2 (unknown origin) in presence of [gamma-33P]ATP
Sequence of Serine/threonine-protein kinase tousled-like 2 (Q86UE8 whole entry, the tested form may be a part): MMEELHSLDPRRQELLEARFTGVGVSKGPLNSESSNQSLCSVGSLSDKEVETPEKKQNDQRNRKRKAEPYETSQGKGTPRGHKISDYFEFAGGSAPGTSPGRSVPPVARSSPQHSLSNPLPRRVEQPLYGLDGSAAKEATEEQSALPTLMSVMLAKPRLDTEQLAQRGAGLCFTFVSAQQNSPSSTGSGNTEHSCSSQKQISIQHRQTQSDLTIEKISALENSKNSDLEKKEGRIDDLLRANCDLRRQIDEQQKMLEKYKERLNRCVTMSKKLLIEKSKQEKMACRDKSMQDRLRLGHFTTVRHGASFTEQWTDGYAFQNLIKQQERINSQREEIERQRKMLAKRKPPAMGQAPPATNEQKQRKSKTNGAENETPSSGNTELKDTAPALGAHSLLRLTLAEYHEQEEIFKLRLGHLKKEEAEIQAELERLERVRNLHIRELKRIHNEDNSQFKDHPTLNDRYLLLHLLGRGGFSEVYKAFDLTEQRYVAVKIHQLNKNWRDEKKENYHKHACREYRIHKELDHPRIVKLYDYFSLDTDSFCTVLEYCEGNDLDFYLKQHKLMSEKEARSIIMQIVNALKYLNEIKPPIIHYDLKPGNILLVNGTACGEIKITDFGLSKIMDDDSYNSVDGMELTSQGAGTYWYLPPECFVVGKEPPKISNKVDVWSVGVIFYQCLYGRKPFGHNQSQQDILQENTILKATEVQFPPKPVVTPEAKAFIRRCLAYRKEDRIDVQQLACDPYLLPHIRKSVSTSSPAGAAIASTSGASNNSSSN

[17] = biological target: Mitogen-activated protein kinase kinase kinase 5 (Homo sapiens) (UniProt Q99683); test: Inhibition of N-Terminal GST and C-terminal His6-tagged recombinant human ASK1 (649 to 946 residues) expressed in E. coli cell assessed as residual activity at 1 uM relative to control

## CN1CCN(c2ccc(OC(F)(F)F)c(Nc3ncc4c(n3)-c3c(c(C(N)=O)nn3CCO)CC4)c2)CC1 [ONVANSERTIB]
[1]
  Activity: 123%
U-251
  IC50: 190 nM
[2]
  Activity: 52%
RS4-11
  IC50: 43 nM
SK-BR-3
  IC50: 35 nM
CAL-51
  IC50: 19 nM
[3]
  Activity: 144%
[4]
  Activity: 80%
[5]
  Activity: 64%
SH-SY5Y
  IC50: 30 nM
[6]
  Cmax: 6.8 µM
[7]
  Activity: 60%
[8]
  Activity: 133%
Casein kinase 2 [9]
  Activity: 42%
[10]
  Activity: 114%
U2OS
  Activity: 13%
[11]
  Tmax: 2.7 h
SET-2
  IC50: 145 nM
MDA-MB-453
  IC50: 90 nM
Caco-2
  IC50: 4.76 µM
[12]
  IC50: 72 nM
[13]
  Activity: 145%
CAKI-2
  IC50: 83 nM
[14]
  Activity: 75%
Casein kinase 2 [15]
  inhibition: 89.7%
Jurkat
  IC50: 48 nM
[16]
  IC50: > 10 µM
[17]
  Activity: 125%
